Screening results (PubChem BioAssay)
RGS4 inh: human RGS4 inhibition; P49798; B-score at 10 µM; HEK293 M3R/RGS4 inducible, Fluo-4 calcium flux; hits give high values; triggered by carbachol at its EC20; actives 0.45% (n = 310,000);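 active = B-score, a plate-corrected calcium signal, over three deviations above library mean, with baseline fluorescence within five deviations of library mean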;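 note: RGS4 expression induced by doxycycline in cells with stable M3 receptor; B-score is computed from the integrated fluorescence ratio over baseline after carbachol; higher B-score means a larger calcium signal and so more RGS4 inhibition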
Target sequence (P49798 whole entry, looked up): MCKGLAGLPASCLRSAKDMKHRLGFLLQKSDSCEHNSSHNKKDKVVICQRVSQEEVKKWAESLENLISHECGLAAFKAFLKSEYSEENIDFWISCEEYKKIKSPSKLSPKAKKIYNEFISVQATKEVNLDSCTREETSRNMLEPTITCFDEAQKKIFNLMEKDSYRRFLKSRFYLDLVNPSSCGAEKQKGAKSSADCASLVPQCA
RGS4 pot: RGS4 potentiation or activation; HEK293 M3R/inducible RGS4, carbachol calcium flux Fluo4; hits give low values; B-score at 10 µM; actives 0.92% (n = 310,000); AID 463111;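 active = B-score of the integrated calcium signal more than 4 SD below the library mean, with starting fluorescence not abnormally high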;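 note: negative B-score means reduced calcium response which marks RGS4 activation or potentiation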
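Material: M3R-expressing HEK293 line, RGS4 induced by doxycycline | Schedule: Overnight RGS4 induction, 30 min dye load 37 °C, 20 min compound RT | Measured by: Fluo4 fluorescence kinetic imaging of calcium | Read-out: Integrated calcium ratio converted to B score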
MrgX1 allo act: allosterically activates human MrgX1 receptor signaling; Q96LB2; MrgX1-HEK293, Fluo-4 calcium flux, FDSS; hits give high values; B-score at 10 µM; actives 0.63% (n = 310,000); AID 588675;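 active = plate-corrected calcium response at least 3 library SD above typical, normal starting fluorescence, not activating the receptor alone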;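 note: compound read alongside a low EC10 to EC30 dose of BAM8-22 agonist; peak minus trough fluorescence over baseline measured at the second addition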
Target sequence (Q96LB2 whole entry, looked up): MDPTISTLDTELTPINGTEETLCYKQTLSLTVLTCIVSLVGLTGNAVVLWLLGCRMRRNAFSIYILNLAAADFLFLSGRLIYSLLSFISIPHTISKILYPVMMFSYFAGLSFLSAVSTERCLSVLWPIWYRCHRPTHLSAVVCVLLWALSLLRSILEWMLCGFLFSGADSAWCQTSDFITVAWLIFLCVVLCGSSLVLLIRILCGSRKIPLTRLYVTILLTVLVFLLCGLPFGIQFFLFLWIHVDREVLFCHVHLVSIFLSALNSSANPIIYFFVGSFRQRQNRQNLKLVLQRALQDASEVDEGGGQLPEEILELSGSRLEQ
MrgX1 antag: blocks BAM8-22 activation of human MrgX1 receptor. Q96LB2. MRGX1-HEK293 calcium flux, Fluo-4, BAM8-22 antagonism; hits give low values. B-score at 10 µM. actives 1.3% (n = 310,000). AID 588676;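 active = calcium-response B-score plate-corrected more than 3 library SD below zero, starting fluorescence within 5 deviations, no agonist response on first addition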;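 note: peak minus trough fluorescence over baseline after final BAM8-22 challenge near maximal dose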
MrgX1 agonist: activates human MrgX1 receptor signaling; Q96LB2; MrgX1-HEK293 cells, Fluo-4 calcium fluorescence, agonist mode; hits give high values; B-score at 10 µM; actives 0.44% (n = 310,000); AID 588627;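 active = calcium response B-score plate-corrected fluorescence ratio at least 3 library SD, with starting fluorescence B-score inside 5 SD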
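Assay system: stable human MrgX1 HEK293 cell line. Quantity: 15,000 cells per well. Schedule: cells plated overnight, dye loaded 0.5 h 37 °C, 0.5 h room temperature. Detection: Fluo-4 NW calcium-flux fluorescence, kinetic read. Read-out basis: peak-minus-minimum fluorescence over baseline, converted to B scores. Control set: positive and negative control wells on each plate.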
MrgX1 ant reconf: reconfirmed antagonist of human MrgX1 receptor signaling; MrgX1-HEK293, BAM8-22 calcium flux, Fluo-4; hits give low values; remaining BAM8-22 calcium response % of control (hits give low values), % at 10 µM; shares compounds with MrgX1 antag; AID 602420; actives 19% (n = 2,300);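 active = remaining agonist calcium response no higher than 100% minus 3 SD of agonist-only control wells, with starting fluorescence near control levels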;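 note: agonist BAM8-22 given at a near maximal EC90 to ECmax level; peak minus minimum fluorescence divided by baseline after agonist addition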
HEK293 Ca flux: activity in parental HEK293 cells lacking MrgX1. shares compounds with MrgX1 antag. Fluo-4 calcium fluorescence, FDSS. fluorescence ratio F(max-min)/F0 at 10 µM. actives 2% (n = 4,000);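 active = duplicate-averaged calcium fluorescence ratio at least three times the standard deviation of buffer wells, a nonspecific response in parental cells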
HEK293 Ca counter: MrgX1 allosteric activator counter-screen hit in parental HEK293 cells | actives 0.4% (n = 4,000) | shares compounds with MrgX1 antag | fluorescence ratio F(max-min)/F0 at 10 µM | AID 624114 | parental HEK293 calcium flux, Fluo-4 fluorescence ratio; hits give high values;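 active = calcium fluorescence ratio, averaged over duplicates, at least 3 SD of the buffer-well ratio, meaning a nonspecific response in receptor-free cells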;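 note: untransfected parental HEK293 lacking MrgX1 used as counterscreen for MrgX1 allosteric activators; fluorescence change taken during the second addition on a kinetic imager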
HEK293 Ca cntr2: MrgX1 activator counter-screen hit in parental HEK293 cells. shares compounds with MrgX1 antag. Fluo-4 calcium fluorescence (FDSS); hits give high values. fluorescence ratio F(max-min)/F0 at 10 µM. actives 8.7% (n = 4,000). AID 624115;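 active = calcium fluorescence ratio at least three times the spread of buffer wells, meaning a non-specific response in parental cells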
The depositor's hits bear a star; i = inactive; nt = no result given. Hits are enriched below; roughly 3.5% of the tested compounds scored in any of these assays.

SMILES	RGS4 inh	RGS4 pot	MrgX1 allo act	MrgX1 antag	MrgX1 agonist	MrgX1 ant reconf	HEK293 Ca flux	HEK293 Ca counter	HEK293 Ca cntr2
Cc1sc2ncn(CC(=O)N3CCN(c4ccc(F)cc4)CC3)c(=O)c2c1S(=O)(=O)N1CCOCC1	i	i	i	i	i	nt	nt	nt	nt
CN(C(=O)c1cccc(Br)c1)C1CCS(=O)(=O)C1 (stereo unspecified)	i	i	i	-4.5*	i	i	i	i	i
CCC(C)C(NC(=O)c1ccc(Cl)cc1)C(=O)Nc1cccnc1 (stereo unspecified)	i	i	i	-7.6*	i	i	i	i	i
CC(=O)NC1C(=O)N(CCN2CCOCC2)c2ccc(F)cc21 (stereo unspecified)	i	i	i	-5.4*	i	61%*	i	i	i
COc1ccc(NC(=O)CN2CCN(CC(=O)Nc3ccc(F)cc3F)CC2)cc1	i	i	nt	nt	nt	nt	nt	nt	nt
CCOc1ccccc1N1CC(C(=O)Nc2cc(Cl)ccc2C)CC1=O (stereo unspecified)	i	i	i	i	i	nt	nt	nt	nt
O=S(=O)(Nc1ncccn1)c1ccc(NC(=S)NCc2cccnc2)cc1	i	i	i	i	i	nt	nt	nt	nt
Cc1ccc(CNC(=S)NC2CCC(C(C)(C)C)CC2)cc1 (stereo unspecified)	i	i	i	-6.3*	i	63%*	i	i	i
COc1cc(C(CC(=O)Nc2ccc(C)cn2)N2Cc3ccccc3C2=O)cc(OC)c1OC (stereo unspecified)	i	i	i	i	i	nt	nt	nt	nt
CSCCC(C(=O)OCC(=O)c1ccc(C)c(C)c1)N1C(=O)c2cc(Cl)c(Cl)cc2C1=O (stereo unspecified)	i	i	i	-5.2*	i	i	i	i	i
CCn1cc(CNC(=O)C2CCC(=O)N(C3CCCCCC3)C2)cn1 (stereo unspecified)	i	i	i	i	i	nt	nt	nt	nt
O=C1COc2ccc(C(=O)COc3ccc(Cl)cc3Br)cc2N1	i	i	i	i	i	nt	nt	nt	nt
COC(=O)c1ccccc1NC(=O)COc1ccccc1	i	i	i	i	i	nt	nt	nt	nt
Cc1ccc(-c2cc(C(=O)NC3=NCCS3)c3ccccc3n2)cc1C	i	i	i	-4.9*	i	i	i	i	i
CC1(C)Cc2c(C#N)c(N)n(-c3ccccc3)c(=O)c2CO1	i	i	i	-13*	i	i	i	i	i
Cc1nc2sc3c(c2c(=O)o1)CC(C)(C)OC3	i	i	i	-6.1*	i	i	i	i	i
O=C(Nc1cn(-c2ccccc2)nc1-c1ccc(F)cc1)c1ccccc1	i	i	i	-5.3*	i	81%*	i	i	i
COc1cc(NC(=O)c2nccnc2C(=O)O)cc(OC)c1	i	i	i	-6*	i	i	i	i	i
COc1ccc(NC2CCCN(C(=O)CCN3Cc4ccccc4C3=O)C2)cc1 (stereo unspecified)	i	i	i	i	i	nt	nt	nt	nt
O=C(NCCOc1ccccc1)c1cc(S(=O)(=O)N2CCOCC2)ccc1F	i	i	i	i	i	nt	nt	nt	nt
COc1ccc(Nc2nc(N)nc(CSc3nccc(C)n3)n2)cc1	i	i	i	-9.5*	i	i	i	i	i
